Data on twelve compounds can be found in PMC3361693 (Chemistry & biology, 2012).

In brackets after ≈: the same amount, converted by molar mass. Where two headings read alike, the source gives them in different places. Bounds are passed on as bounds.

One may read the IC50 as the concentration that inhibits the measured activity by half.

Data set [1] concerns NO production by LPS-stimulated RAW264.7 murine macrophages. Put plainly: Inhibition of NO production by LPS-stimulated murine macrophages. The settings on record: Mus musculus. In kind it is cell-based.
Data set [2] deals with V. harveyi BB120. Put plainly: microbe, parasite or virus in culture. Type of data set: cell-based, Vibrio harveyi.
For data set [3], the system named is E. coli JB525. Put plainly: QS inhibition: GFP production in E. coli JB525. In kind it is cell-based, Escherichia coli.
Data set [4] in a line: Cytotoxicity / cell survival in Raw264.7 cells. The settings on record: mouse.
A further data set deals with Raw264.7 cells. Briefly: Cytotoxicity / cell survival in Raw264.7 cells. The settings on record: for IC50: read-out: Cytotoxicity in Raw264.7 cells (IC50), Raw264.7 cells.
For data set [5], the system named is E. coli JB525. Put plainly: Growth inhibitory. Type of data set: cell-based, Escherichia coli.
Data set [6] relates to V. harveyi BB120. Briefly: Growth inhibitory. Type of data set: cell-based, Vibrio harveyi.
The next data set has as its system TNF-α. Put plainly: qRT-PCR transcript level in LPS-stimulated RAW 264.7 cells: TNF-α. To be noted: after 6 h of treatment. Type of data set: cell-based, murine. The gist of the method:
(§1)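 Murine RAW264.7 macrophages were LPS-stimulated and treated with the test compound for 6 h, alongside untreated LPS-stimulated cells. RNA was isolated and reverse-transcribed to cDNA. Transcripts of TNF-α, IL-1β, IL-6 and iNOS were quantified by qRT-PCR and expressed as fold change versus untreated cells. Three replicates were run, reported as mean ± standard deviation, with Student's t-test (p < 0.05).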

Another data set relates to IL-1β. Put plainly: qRT-PCR transcript level in LPS-stimulated RAW 264.7 cells: IL-1β. In kind it is cell-based, murine. To be noted: after 6 h of treatment. The essentials:
as §1

The test system of the next data set is IL-6. Put plainly: qRT-PCR transcript level in LPS-stimulated RAW 264.7 cells: IL-6. Type of data set: cell-based, murine. To be noted: after 6 h of treatment. The gist of the method:
as §1
Background: In qPCR the cycle at which signal appears reflects the starting amount.

The subject of the next data set is iNOS. Put plainly: qRT-PCR transcript level in LPS-stimulated RAW 264.7 cells: iNOS. Type of data set: cell-based, murine. To be noted: after 6 h of treatment. The essentials:
as §1

Setting [7] is: RAW264.7, read-out: NO inhibition (IC50), dash with footnote b.
The mark [8] stands for this setting: Vibrio harveyi, read-out: QS inhibition (IC50) V. harveyi, dash with footnote d.
[9] abbreviates: Escherichia coli, read-out: QS inhibition (IC50) E. coli, dash with footnote d.
[10] abbreviates: read-out: QS inhibition (IC50) V. harveyi, inhibition of bioluminescence, V. harveyi BB120.
The mark [11] stands for this setting: read-out: QS inhibition (IC50) E. coli, inhibition of GFP production, E. coli JB525, OHHL autoinducer.
Where [12] appears, read: RAW264.7, read-out: NO inhibition (IC50 ± SD).
Where [13] appears, read: Vibrio harveyi, read-out: QS inhibition (IC50) V. harveyi.
[14] abbreviates: Escherichia coli, read-out: QS inhibition (IC50) E. coli.

On to `O=C1OCCC1O` (racemic) [Compound 6, (R/S)-2-hydroxy-γ-butyrolactone], for which the IC50 in data set [1] (setting [7]) is more than 30 µg/mL; with V. harveyi BB120 [2] (setting [8]), more than 125 µg/mL; with E. coli JB525 [3] (setting [9]), more than 125 µg/mL; in [4], more than 98 µM.
For `O=C(/C=C/CCl)O[C@H]1COC(=O)C1` [Compound 17, epi-honaucin A], the IC50 in the data set on V. harveyi BB120 [2] (setting [10]) was 22.1 µM; with E. coli JB525 [3] (setting [11]) it was 260 µM; in the data set with Raw264.7 cells it was more than 49 µM.
For the compound `O=C(O)/C=C/CBr` [Compound 14, 4-bromocrotonic acid], the IC50 in [1] (setting [12]) worked out at 3.5 ± 0.5 µM; in the data set on V. harveyi BB120 [2] (setting [13]), 10.5 µM; in data set [4] (RAW264.7 macrophage cells), 35 µM. For the same compound, the “MIC (antibiotic effect)” value against E. coli JB525 [5] amounted to 188 µM (≈ 31 µg/mL).
Turning to `O=C(O)/C=C/CCl` [Compound 7, 4-chlorocrotonic acid], the IC50 in data set [1] (setting [12]) is 28 ± 4.3 µM; in the data set on V. harveyi BB120 [2] (setting [13]), 72.5 µM; with E. coli JB525 [3] (setting [14]), 152 µM; in data set [4] (RAW264.7 macrophage cells) it was 80 µM.
Take `CCOC(=O)C[C@H](O)COC(=O)/C=C/CCl` [Compound 2, Honaucin B]: the IC50 is 17.6 µM with V. harveyi BB120 [2] (setting [10]), 908 µM with E. coli JB525 [3] (setting [11]) and 16 µM in the data set on Raw264.7 cells. Besides, the “growth inhibitory effects: none observed up to concentration” value (from here on “growth inhibitory effects”) with V. harveyi BB120 [6] and in the data set on E. coli JB525 [5] was more than 458 µM throughout.
Regarding `O=C(O)/C=C/CF` [Compound 13, 4-fluorocrotonic acid], the IC50 was 11.6 ± 4.3 µM in data set [1] (setting [12]), 167 µM in the data set with V. harveyi BB120 [2] (setting [13]), more than 304 µM in the data set with E. coli JB525 [3] (setting [14]) and more than 288 µM in data set [4].
Regarding `COC(=O)C[C@H](O)COC(=O)/C=C/CCl` [Compound 3, Honaucin C], the IC50 was 14.6 µM in the data set on V. harveyi BB120 [2] (setting [10]), 576 µM with E. coli JB525 [3] (setting [11]) and 30 µM in the data set with Raw264.7 cells. Moreover, the “growth inhibitory effects” value in the data set with V. harveyi BB120 [6] and in the data set on E. coli JB525 [5] was more than 483 µM each time.
On to `O=C1C[C@@H](O)CO1` [Compound 5, (R)-3-hydroxy-γ-butyrolactone], for which the IC50 with V. harveyi BB120 [2] (setting [8]) was more than 125 µg/mL; with E. coli JB525 [3] (setting [9]), more than 125 µg/mL; in data set [4], more than 98 µM.
With `O=C(/C=C/CCl)O[C@@H]1COC(=O)C1` [Compound 1, Honaucin A], the IC50 in the data set on V. harveyi BB120 [2] (setting [10]) is 5.6 µM; in the data set with E. coli JB525 [3] (setting [11]), 38.5 µM; in the data set on Raw264.7 cells, more than 49 µM. Further, the “reduction in transcripts of TNF-α” value in the data set on TNF-α was −9.3 fold. The “reduction in transcripts of IL-1β” value with IL-1β is −154.6 fold. The “reduction in transcripts of IL-6” value in the data set with IL-6 was −19.0 fold. For the same compound, the “reduction in transcripts of iNOS” value with iNOS is −11.8 fold. For the same compound, the “growth inhibitory effects” value in the data set with V. harveyi BB120 [6] and in the data set with E. coli JB525 [5] was more than 610 µM each time. In the data set on Raw264.7 cells (RAW264.7 cells, cytotoxicity IC50 vs NO inhibition IC50), the “therapeutic window between NO inhibitory effect and cytotoxicity” value was “greater than ten-fold”.
Turning to `C/C=C/C(=O)O` [Compound 9, crotonic acid], the IC50 in data set [1] (setting [7]) is more than 30 µg/mL; in [1] (setting [12]), more than 116 µM; in the data set with V. harveyi BB120 [2] (setting [8]), more than 125 µg/mL; with E. coli JB525 [3] (setting [9]), more than 125 µg/mL; in [4] (RAW264.7 macrophage cells), more than 116 µM.
For `O=C1C[C@H](O)CO1` [Compound 4, (S)-3-hydroxy-γ-butyrolactone], the IC50 is more than 125 µg/mL in the data set on V. harveyi BB120 [2] (setting [8]), more than 125 µg/mL in the data set with E. coli JB525 [3] (setting [9]) and more than 98 µM in data set [4].
`O=C(O)/C=C/CI` [Compound 15, 4-iodocrotonic acid]: the IC50 is 1.2 ± 0.2 µM in [1] (setting [12]), 1.2 µM in the data set on V. harveyi BB120 [2] (setting [13]) and 10 µM in data set [4] (RAW264.7 macrophage cells). The “growth inhibitory effects” value in the data set with V. harveyi BB120 [6] is more than 32 µM. The “MIC (antibiotic effect)” value with E. coli JB525 [5] is 18 µM (≈ 3.82 µg/mL).
